According to ChEMBL document CHEMBL1125140, “Synthesis and in vivo antitumor activity of 2-amino-9H-purine-6-sulfenamide, -sulfinamide, and -sulfonamide and related purine ribonucleosides” (1990):

Legend:
Format in all cases: functional, Mus musculus
[1] = test system: L1210; assay: Percentage of L1210 cells killed was determined in L1210 Inoculated mice at a dose of 22 mg/kg after a single treatment
Summary of the method: (§1)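 BDF1 female mice (~18 g) inoculated ip on day 0 with 1 × 10⁶ L1210 leukemia cells. Single ip bolus 24 h later, prepared just before use and given in 0.01 mL/g body weight (mg/kg dose = 10 × solubility in mg/mL; water, or Me₂SO if insoluble). Six mice per group. Percent of viable leukemia cells killed estimated from inoculum size versus life span data.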

[2] = test system: L1210; assay: Post inoculation lifespan was determined in L1210 Inoculated mice at a dose of 22 mg/Kg after a single treatment
Summary of the method: (§2)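 BDF1 female mice (~18 g) received 1 × 10⁶ L1210 cells ip on day 0, then one ip bolus at 24 h in 0.01 mL/g (dose = 10 × solubility in mg/mL; water, or Me₂SO if insoluble). Controls got 0.9% NaCl. Six mice per treatment group. %T/C = mean life span of treated / mean life span of controls × 100. Deaths assigned to leukemia or toxicity from timing and necropsy.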

[3] = test system: L1210; assay: Percentage of L1210 cells killed was determined in L1210 Inoculated mice at a dose of 173 mg/kg after a single treatment; summary of the method: as §1
[4] = test system: L1210; assay: Post inoculation lifespan was determined in L1210 Inoculated mice at a dose of 173 mg/Kg after a single treatment; summary of the method: as §2
[5] = test system: L1210; assay: Percentage of L1210 cells killed was determined in L1210 Inoculated mice at a dose of 104 mg/kg after a single treatment; summary of the method: as §1
[6] = test system: L1210; assay: Post inoculation lifespan was determined in L1210 Inoculated mice at a dose of 104 mg/Kg; summary of the method: as §2
[7] = test system: L1210; assay: Percentage of L1210 cells killed was determined in L1210 Inoculated mice at a dose of 37 mg/kg after a single treatment; summary of the method: as §1
[8] = test system: L1210; assay: Post inoculation lifespan was determined in L1210 Inoculated mice at a dose of 37 mg/Kg after a single treatment; summary of the method: as §2
[9] = test system: L1210; assay: Percentage of L1210 cells killed was determined in L1210 Inoculated mice at a dose of 62 mg/kg after a single treatment; summary of the method: as §1
[10] = test system: L1210; assay: Post inoculation lifespan was determined in L1210 Inoculated mice at a dose of 62 mg/Kg; summary of the method: as §2
[11] = test system: L1210; assay: Percentage of L1210 cells killed was determined in L1210 Inoculated mice at a dose of 480 mg/kg after a single treatment; summary of the method: as §1
[12] = test system: L1210; assay: Post inoculation lifespan was determined in L1210 Inoculated mice at a dose of 480 mg/Kg after a single treatment; summary of the method: as §2
[13] = test system: L1210; assay: Percentage of L1210 cells killed was determined in L1210 Inoculated mice at a dose of 13 mg/kg after a single treatment; summary of the method: as §1
[14] = test system: L1210; assay: Post inoculation lifespan was determined in L1210 Inoculated mice at a dose of 13 mg/Kg after a single treatment; summary of the method: as §2
[15] = test system: L1210; assay: Post inoculation lifespan was determined in L1210 Inoculated mice at a dose of 62 mg/Kg after a single treatment; summary of the method: as §2
[16] = test system: L1210; assay: Post inoculation lifespan was determined in L1210 Inoculated mice at a dose of 104 mg/Kg after a single treatment; summary of the method: as §2
[17] = test system: L1210; assay: Percentage of L1210 cells killed was determined in L1210 Inoculated mice at a dose of 8.1 mg/kg after a single treatment; summary of the method: as §1
[18] = test system: L1210; assay: Post inoculation lifespan was determined in L1210 Inoculated mice at a dose of 8.1 mg/Kg after a single treatment; summary of the method: as §2

Compound: CC(=O)OC[C@H]1O[C@@H](n2cnc3c([S+](N)[O-])nc(N)nc32)[C@H](OC(C)=O)[C@@H]1OC(C)=O (stereo partly specified)
- Activity [1]: 0%
- T/C [2]: 99%

Compound: NS(=O)(=O)c1ncnc2c1ncn2[C@@H]1O[C@H](CO)[C@@H](O)[C@H]1O
- Activity [3]: 98.36%
- T/C [4]: 147%

Compound: NS(=O)(=O)c1[nH]cnc2ncnc1-2
- Activity [5]: 95.48%
- T/C [6]: 134%

Compound: Nc1nc(S(N)(=O)=O)c2[nH]cnc2n1
- Activity [1]: 20.78%
- T/C [2]: 103%

Compound: Nc1nc([S+](N)[O-])c2[nH]cnc2n1 (stereo unspecified)
- Activity [1]: 67.94%
- T/C [2]: 113%

Compound: NSc1[nH]c(N)nc2ncnc1-2
- Activity [7]: 99.04%
- T/C [8]: 159%

Compound: O=S(=O)(F)c1[nH]cnc2ncnc1-2
- Activity [9]: 73.54%
- T/C [10]: 115%

Compound: NSc1ncnc2c1ncn2C1O[C@H](CO)[C@@H](O)[C@H]1O (stereo partly specified)
- Activity [11]: 97.82%
- T/C [12]: 149%

Compound: C[C@H]1OC(n2cnc3c(SN)nc(N)nc32)[C@H](O)[C@@H]1O (stereo partly specified)
- Activity [13]: 95.9%
- T/C [14]: 136%

Compound: Nc1nc(S(N)(=O)=O)c2ncn(C3O[C@H](CO)[C@@H](O)[C@H]3O)c2n1 (stereo partly specified)
- Activity [9]: 92.4%
- T/C [15]: 128%

Compound: NSc1nc(N)nc2c1ncn2C1O[C@H](CO)[C@@H](O)[C@H]1O (stereo partly specified)
- Activity [1]: 99.84%
- T/C [2]: 170%

Compound: C[C@H]1OC(n2cnc3c(S(N)(=O)=O)nc(N)nc32)[C@H](O)[C@@H]1O (stereo partly specified)
- Activity [11]: 94.38%
- T/C [12]: 130%

Compound: C[C@H]1OC(n2cnc3c(S)nc(N)nc32)[C@H](O)[C@@H]1O (stereo partly specified)
- Activity [7]: 99.82%
- T/C [8]: 169%

Compound: Nc1nc([S+](N)[O-])c2ncn(C3O[C@H](CO)[C@@H](O)[C@H]3O)c2n1 (stereo partly specified)
- Activity [3]: 99.8%
- T/C [4]: 167%

Compound: N[S+]([O-])c1ncnc2c1ncn2C1O[C@H](CO)[C@@H](O)[C@H]1O (stereo partly specified)
- Activity [9]: 70.87%
- T/C [15]: 114%

Compound: C[C@H]1OC(n2cnc3c([S+](N)[O-])nc(N)nc32)[C@H](O)[C@@H]1O (stereo partly specified)
- Activity [5]: 99.87%
- T/C [16]: 172%

Compound: Nc1nc(=S)c2ncn([C@@H]3O[C@H](CO)[C@@H](O)[C@H]3O)c2[nH]1 [THIOGUANOSINE]
- Activity [17]: 98.41%
- T/C [18]: 147%

Compound: OC[C@H]1O[C@@H](n2cnc3c(S)ncnc32)[C@H](O)[C@@H]1O [THIOINOSINE]
- Activity [3]: 98.36%
- T/C [4]: 150%
